Source: ChEMBL document CHEMBL3124870, “Discovery and characterization of potent thiazoles versus methicillin- and vancomycin-resistant Staphylococcus aureus” (J Med Chem, 2014)
In brackets after ≈: the same amount, converted by molar mass.

How the values were obtained:
Staphylococcus aureus [1] = assay: Bactericidal activity against methicillin-resistant Staphylococcus aureus USA300 assessed as time required to complete elimination of bacteria by 3-log10 by time-kill assay; assay type: functional
Method in brief: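 Viable counts (CFU) followed over a 12-hour window; endpoint is a 3-log10 fall in CFU.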

Staphylococcus aureus [2] = assay: Antibacterial activity against methicillin-resistant Staphylococcus aureus USA200 assessed as inhibition of visible growth by broth microdilution method; assay type: functional
Staphylococcus aureus [3] = assay: Antibacterial activity against methicillin-resistant Staphylococcus aureus NRS119 assessed as inhibition of visible growth by broth microdilution method; assay type: functional
Staphylococcus aureus [4] = assay: Antibacterial activity against methicillin-resistant Staphylococcus aureus NRS108 assessed as inhibition of visible growth by broth microdilution method; assay type: functional
Staphylococcus aureus [5] = assay: Antibacterial activity against vancomycin-intermediate Staphylococcus aureus HIP07256 assessed as inhibition of visible growth by broth microdilution method; assay type: functional
Staphylococcus aureus [6] = assay: Antibacterial activity against methicillin-resistant Staphylococcus aureus USA400 assessed as inhibition of visible growth by broth microdilution method; assay type: functional
HeLa = assay: Cytotoxicity against human HeLa cells assessed as cell viability at 11 ug/ml by MTS assay; assay type: cell-based
Staphylococcus aureus [7] = assay: Antibacterial activity against methicillin-resistant Staphylococcus aureus ATCC 43300 assessed as inhibition of visible growth by broth microdilution method; assay type: functional
Staphylococcus aureus [8] = assay: Antibacterial activity against methicillin-resistant Staphylococcus aureus NRS194 assessed as inhibition of visible growth by broth microdilution method; assay type: functional
Staphylococcus aureus [9] = assay: Antibacterial activity against methicillin-resistant Staphylococcus aureus NRS107 assessed as inhibition of visible growth by broth microdilution method; assay type: functional
Staphylococcus aureus [10] = assay: Antibacterial activity against methicillin-resistant Staphylococcus aureus USA800 assessed as inhibition of visible growth by broth microdilution method; assay type: functional
Staphylococcus aureus [11] = assay: Antibacterial activity against methicillin-resistant Staphylococcus aureus USA700 assessed as inhibition of visible growth by broth microdilution method; assay type: functional
Staphylococcus aureus [12] = assay: Antibacterial activity against methicillin-resistant Staphylococcus aureus USA1100 assessed as inhibition of visible growth by broth microdilution method; assay type: functional
Staphylococcus aureus [13] = assay: Antibacterial activity against vancomycin-intermediate Staphylococcus aureus ATCC 700699 assessed as inhibition of visible growth by broth microdilution method; assay type: functional
Staphylococcus aureus [14] = assay: Antibacterial activity against vancomycin-intermediate Staphylococcus aureus LIM 3 assessed as inhibition of visible growth by broth microdilution method; assay type: functional
Staphylococcus aureus [15] = assay: Antibacterial activity against methicillin-resistant Staphylococcus aureus USA1000 assessed as inhibition of visible growth by broth microdilution method; assay type: functional
Staphylococcus aureus [16] = assay: Antibacterial activity against methicillin-resistant Staphylococcus aureus USA500 assessed as inhibition of visible growth by broth microdilution method; assay type: functional
Staphylococcus aureus [17] = assay: Antibacterial activity against methicillin-resistant Staphylococcus aureus USA100 assessed as inhibition of visible growth by broth microdilution method; assay type: functional
Staphylococcus aureus [18] = assay: Antibacterial activity against methicillin-resistant Staphylococcus aureus USA300 assessed as inhibition of visible growth by broth microdilution method; assay type: functional
Staphylococcus aureus [19] = assay: Antibacterial activity against vancomycin-resistant Staphylococcus aureus assessed as inhibition of visible growth by broth microdilution method; assay type: functional
MDCK [20] = assay: Apparent permeability from apical to basolateral side in MDCK cells expressing MDR1 for 2 hrs by LC-MS/MS analysis; assay type: ADME, cell-based, Canis lupus familiaris; conditions: dog
Caco-2 [21] = assay: Efflux ratio of apparent permeability from basolateral to apical side over apical to basolateral side in human Caco2 cells at 10 microM for 2 hrs by LC-MS/MS analysis; assay type: ADME, cell-based; conditions: caco-2, 2 h
Method in brief: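 Caco-2 monolayer permeability was run under slightly acidic conditions, with the compound at 10 μM. Transfer was measured in the apical-to-basolateral and basolateral-to-apical directions. The efflux ratio was taken as B→A over A→B permeability.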

Liver microsome = assay: Half life in human liver microsomes by LC-MS/MS analysis; assay type: ADME
Caco-2 [22] = assay: Apparent permeability across basolateral to apical to side in human Caco2 cells at 10 microM for 2 hrs by LC-MS/MS analysis; assay type: ADME, cell-based; conditions: caco-2, 2 h
[23] = Aqueous solubility of compound in phosphate buffer assessed as solubility limit after 2 hrs by turbidity analysis; assay type: physicochemical
MDCK [24] = assay: Apparent permeability from basolateral to apical side in MDCK cells expressing MDR1 for 2 hrs by LC-MS/MS analysis; assay type: ADME, cell-based, Canis lupus familiaris; conditions: dog
MDCK [25] = assay: Efflux ratio of apparent permeability from basolateral to apical side over apical to basolateral side in MDCK cells expressing MDR1 for 2 hrs by LC-MS/MS analysis; assay type: ADME, cell-based, Canis lupus familiaris; conditions: dog
Method in brief: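 Madin-Darby canine kidney cells transfected to overexpress MDR1 (P-glycoprotein 1). Apparent permeability (Papp, cm/sec) was measured in both the apical-to-basolateral and basolateral-to-apical directions. The efflux ratio was taken as Papp(B→A)/Papp(A→B).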

SMILES | Time (Staphylococcus aureus [1]) | MIC (Staphylococcus aureus [2]) | MIC (Staphylococcus aureus [3]) | MIC (Staphylococcus aureus [4]) | MIC (Staphylococcus aureus [5]) | MIC (Staphylococcus aureus [6]) | Activity (HeLa) | MIC (Staphylococcus aureus [7]) | MIC (Staphylococcus aureus [8]) | MIC (Staphylococcus aureus [9]) | MIC (Staphylococcus aureus [10]) | MIC (Staphylococcus aureus [11]) | MIC (Staphylococcus aureus [12]) | MIC (Staphylococcus aureus [13]) | MIC (Staphylococcus aureus [14]) | MIC (Staphylococcus aureus [15]) | MIC (Staphylococcus aureus [16]) | MIC (Staphylococcus aureus [17]) | MIC (Staphylococcus aureus [18]) | MIC (Staphylococcus aureus [19]) | further results
CN[C@H](CC(C)C)C(=O)N[C@H]1C(=O)N[C@@H](CC(N)=O)C(=O)N[C@H]2C(=O)N[C@H]3C(=O)N[C@H](C(=O)N[C@H](C(=O)O)c4cc(O)cc(O)c4-c4cc3ccc4O)[C@H](O)c3ccc(c(Cl)c3)Oc3cc2cc(c3O[C@@H]2O[C@H](CO)[C@@H](O)[C@H](O)[C@H]2O[C@H]2C[C@](C)(N)[C@H](O)[C@H](C)O2)Oc2ccc(cc2Cl)[C@H]1O [VANCOMYCIN] | 12 h | 0.4 µg/mL (≈ 0.276 µM) |  |  |  |  |  |  |  |  |  |  |  |  |  |  |  |  |  |  | 
CCCCCc1ccc(-c2nc(C)c(/C(C)=N/NC(=N)N)s2)cc1 | 2 h |  | 0.9 µg/mL (≈ 2.62 µM) | 0.9 µg/mL (≈ 2.62 µM) | 0.7 µg/mL (≈ 2.04 µM) | 0.9 µg/mL (≈ 2.62 µM) | Non-toxic | 0.8 µg/mL (≈ 2.33 µM) | 1.1 µg/mL (≈ 3.2 µM) | 0.5 µg/mL (≈ 1.46 µM) | 0.7 µg/mL (≈ 2.04 µM) | 0.9 µg/mL (≈ 2.62 µM) |  |  |  |  |  |  |  |  | 
C/C(=N\NC(=N)N)c1sc(-c2ccc(-c3ccccc3)cc2)nc1C |  | 0.6 µg/mL (≈ 1.72 µM) | 0.6 µg/mL (≈ 1.72 µM) | 2 µg/mL (≈ 5.72 µM) | 0.5 µg/mL (≈ 1.43 µM) | 0.8 µg/mL (≈ 2.29 µM) | Non-toxic | 0.6 µg/mL (≈ 1.72 µM) | 1.4 µg/mL (≈ 4.01 µM) | 1.2 µg/mL (≈ 3.43 µM) | 1.2 µg/mL (≈ 3.43 µM) | 0.8 µg/mL (≈ 2.29 µM) | 0.6 µg/mL (≈ 1.72 µM) | 0.6 µg/mL (≈ 1.72 µM) | 0.6 µg/mL (≈ 1.72 µM) | 0.8 µg/mL (≈ 2.29 µM) | 1.6 µg/mL (≈ 4.58 µM) | 2 µg/mL (≈ 5.72 µM) | 1 µg/mL (≈ 2.86 µM) | 0.6 µg/mL (≈ 1.72 µM) | 
C/C(=N\NC(=N)N)c1sc(-c2ccc3ccccc3c2)nc1C |  | 2.6 µg/mL (≈ 8.04 µM) | 3.8 µg/mL (≈ 11.7 µM) | 1.9 µg/mL (≈ 5.87 µM) | 2.6 µg/mL (≈ 8.04 µM) |  | Non-toxic | 3.8 µg/mL (≈ 11.7 µM) | 1.9 µg/mL (≈ 5.87 µM) | 1.9 µg/mL (≈ 5.87 µM) |  | 2.6 µg/mL (≈ 8.04 µM) |  | 3.2 µg/mL (≈ 9.89 µM) |  |  | 2.6 µg/mL (≈ 8.04 µM) |  |  |  | 
CCCCc1ccc(-c2nc(C)c(/C(C)=N/NC(=N)N)s2)cc1 | 2 h | 2.8 µg/mL (≈ 8.5 µM) | 1.4 µg/mL (≈ 4.25 µM) | 1.4 µg/mL (≈ 4.25 µM) | 1.4 µg/mL (≈ 4.25 µM) | 1.4 µg/mL (≈ 4.25 µM) | Non-toxic | 2.8 µg/mL (≈ 8.5 µM) | 1.4 µg/mL (≈ 4.25 µM) | 1.4 µg/mL (≈ 4.25 µM) | 2.3 µg/mL (≈ 6.98 µM) | 1.8 µg/mL (≈ 5.46 µM) | 2.8 µg/mL (≈ 8.5 µM) | 1.4 µg/mL (≈ 4.25 µM) | 1.4 µg/mL (≈ 4.25 µM) | 1.4 µg/mL (≈ 4.25 µM) | 1.4 µg/mL (≈ 4.25 µM) | 5.5 µg/mL (≈ 16.7 µM) | 1.4 µg/mL (≈ 4.25 µM) | 1.4 µg/mL (≈ 4.25 µM) | Papp (MDCK [20]): 0.7 ×10⁻⁶ cm/s; Ratio (Caco-2 [21]): > 2; t1/2 (Liver microsome): 28.8 min; Papp (Caco-2 [22]): 2.2 ×10⁻⁶ cm/s; solubility kinetic at 2 h [23]: 62.6 µM (≈ 20.6 µg/mL); Papp (MDCK [24]): 3.6 ×10⁻⁶ cm/s; Ratio (MDCK [25]): 5
C/C(=N\NC(=N)N)c1sc(-c2ccc(C3CCCCC3)cc2)nc1C | 6 h | 1.2 µg/mL (≈ 3.38 µM) | 0.7 µg/mL (≈ 1.97 µM) | 1.5 µg/mL (≈ 4.22 µM) | 0.7 µg/mL (≈ 1.97 µM) | 0.7 µg/mL (≈ 1.97 µM) | Non-toxic | 1.5 µg/mL (≈ 4.22 µM) | 0.7 µg/mL (≈ 1.97 µM) | 0.6 µg/mL (≈ 1.69 µM) | 0.7 µg/mL (≈ 1.97 µM) | 1.5 µg/mL (≈ 4.22 µM) | 0.7 µg/mL (≈ 1.97 µM) | 0.7 µg/mL (≈ 1.97 µM) | 0.5 µg/mL (≈ 1.41 µM) | 0.9 µg/mL (≈ 2.53 µM) | 0.9 µg/mL (≈ 2.53 µM) | 0.7 µg/mL (≈ 1.97 µM) | 0.7 µg/mL (≈ 1.97 µM) | 1.5 µg/mL (≈ 4.22 µM) | 
